IC50 and Cell survived data for 78 compounds are collected here from ChEMBL document CHEMBL1135476, “Synthesis and structure-activity relationship study of potent trypanocidal thio semicarbazone inhibitors of the trypanosomal cysteine protease cruzain” (J Med Chem, 2002).

The structures appear in SMILES notation. Some results are limits rather than exact numbers.

Assay [1] concerns the target Cruzipain (Trypanosoma cruzi, UniProt P25779). Kind of assay: Inhibitory activity against Trypanosoma cruzi cathepsin L-like protease (cruzain) was determined using purified recombinant protein. In a few lines:
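Purified recombinant cruzain (1 nM) preincubated 5 min at room temperature with inhibitor (20-50000 nM; seven concentrations) in 100 mM sodium acetate, 5 mM DTT, pH 5.50. DMSO 0.7% in assay. IC50 read graphically from linear portion of inhibition vs log[I], at least two points in linear range.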

In assay [2] the test system is Trypanosoma cruzi. Kind of assay: Tested for the trypanocidal property against infected host cells (Trypanosoma cruzi) using a cell culture assay. It is filed as functional. In short, it runs like this: (§1)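 Irradiated (5000 rad) J774 macrophages were plated 24 h before infection with ~10^6 T. cruzi Y-strain trypomastigotes per well; the trypomastigotes came from BESM cell culture supernatants. Parasites were removed at 2 h, then compound was given at 10 μM (stocks 10 mM in DMSO) in RPMI-1640 with FCS at 37 °C, 5% CO2, refreshed every 48 h. DMSO blank served as control. Cultures were followed by phase microscopy for up to […], scoring intracellular cycle duration and host-cell survival and toxicity.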

The subject of assay [3] is Trypanosoma cruzi. Kind of assay: Trypanocidal activity in infected host cells. The format is functional. In short, it runs like this:
as §1

Assay [4] deals with Trypanosoma cruzi. Kind of assay: Tested for the trypanocidal property against infected host cells (Trypanosoma cruzi) using a cell culture assay. It is filed as functional. In a few lines:
as §1

Chain of Cruzipain (P25779 whole entry): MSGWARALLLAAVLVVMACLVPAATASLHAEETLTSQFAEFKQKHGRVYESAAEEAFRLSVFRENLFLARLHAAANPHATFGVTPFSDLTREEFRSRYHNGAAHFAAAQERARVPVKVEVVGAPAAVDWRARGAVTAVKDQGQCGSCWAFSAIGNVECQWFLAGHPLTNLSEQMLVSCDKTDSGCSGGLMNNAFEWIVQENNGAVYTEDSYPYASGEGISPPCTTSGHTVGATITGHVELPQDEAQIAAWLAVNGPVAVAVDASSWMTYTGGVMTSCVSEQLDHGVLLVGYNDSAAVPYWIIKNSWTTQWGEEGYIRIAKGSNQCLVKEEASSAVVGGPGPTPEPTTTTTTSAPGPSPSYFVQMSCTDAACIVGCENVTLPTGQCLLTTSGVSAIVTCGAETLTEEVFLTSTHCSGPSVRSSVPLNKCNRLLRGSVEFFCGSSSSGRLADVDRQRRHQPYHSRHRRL

As to `COc1ccc(/C=N/NC(N)=S)cc1O`, the IC50 in assay [1] was more than 10000 nM.

In the case of `NC(=O)N/N=C/c1ccc(-c2ccc(Cl)cc2)o1`, the 50% inhibitory concentration (IC50) in assay [1] was more than 10000 nM. Turning to `CC/C(=N\N=C(\N)S)c1cccc(Br)c1`, the Cell survived in assay [2] was more than 46 days.

Turning to `NC(=S)N1CCC(c2cccc(Br)c2)=N1`, in assay [3], the Cell survived was determined as 5 days. In addition, in assay [1], the concentration for half-maximal inhibition (IC50) came out at 200 nM. Consider `FC(F)(F)c1ccc(NC(=S)N2CCC(c3cccc(Br)c3)=N2)cc1`, for which the IC50 in assay [1] was more than 10000 nM. In the case of `N/C(S)=N/N=C/c1ccc(-c2ccc(Cl)cc2)o1`, the IC50 in assay [1] came to 300 nM. This compound yielded a Cell survived in assay [4] of 15 days. In the case of `CC/N=C(\S)N1CCC(c2cccc(Br)c2)=N1`, the concentration for half-maximal inhibition (IC50) in assay [1] is more than 10000 nM. In the case of `C/C(=N\NC(N)=O)c1cccc(Cl)c1`, the IC50 in assay [1] was more than 10000 nM. Still for that read-out and setting: as for `CC/C(=N\N=C(/S)Nc1ccccc1)c1cccc(Br)c1`, the figure is more than 10000 nM; as for `S=C(NCc1ccco1)N1CCC(c2cccc(Br)c2)=N1`, more than 10000 nM. On to `N/C(S)=N/N=C/c1ccc(-c2cccc(Cl)c2)o1`, for which the half-inhibitory concentration (IC50) in assay [1] turned out to be 140 nM. Take `NC(=S)N1CCC(c2ccc(Cl)c(Cl)c2)=N1`: in assay [3], the Cell survived is more than 41 days. In assay [1], the half-inhibitory concentration (IC50) stood at 60 nM.

With `C/C(=N\N=C(\N)S)c1cccc(C(F)(F)F)c1`, the Cell survived in assay [3] came to 15 days. Besides, the IC50 in assay [1] was 170 nM. In the case of `CN(C)c1ccc(/C=N/N=C(/N)S)c2ccccc12`, the IC50 in assay [1] was more than 10000 nM. Still for that read-out and setting: with `C/C(=N\NC(N)=O)c1cccc(C(F)(F)F)c1` the figure was more than 10000 nM. Consider `CC1CN(C(=N)S)N=C1c1cccc(Br)c1` (stereo not drawn), for which the Cell survived in assay [3] is more than 22 days.

As to `N/C(S)=N/N=C/c1ccc(Cl)c(Cl)c1`, in assay [1], the half-maximal inhibitory concentration (IC50) is 460 nM. Same read-out and setting: as for `N/C(S)=N/N=C/c1cc(Cl)cc(Cl)c1`, the figure is 560 nM; as for `C/C(=N\NC(N)=O)c1ccc(Cl)c(Cl)c1`, more than 10000 nM. The same measure, in the same setting: with `CC/C(=N\N=C(\N)S)c1ccccc1` the figure was more than 10000 nM; with `CC/C(=N\N=C(/S)NC)c1cccc(Br)c1`, more than 10000 nM; with `CC/C(=N\NC(N)=O)c1cccc(C(F)(F)F)c1`, more than 10000 nM. The same measure, in the same setting: with `CC/C(=N\NC(N)=O)c1cccc(Cl)c1` the figure was more than 10000 nM. Compound `C/C(=N\N=C(\N)S)c1cccc(Br)c1` registered a Cell survived in assay [3] of 22 days. Turning to `NC(=O)N/N=C/c1ccc(-c2cccc(Cl)c2)o1`, the IC50 in assay [1] was more than 10000 nM. On the same count and under the same terms, as for `CC/C(=N\N=C(\N)S)c1ccc2cc(OC)ccc2c1`, the figure is more than 10000 nM. In assay [3], `C/C(=N\N=C(\N)S)c1cc(C(F)(F)F)cc(C(F)(F)F)c1` displayed a Cell survived of 7 days. In addition, in assay [1], the IC50 was 60 nM. For the compound `CC/C(=N\NC(N)=O)c1cc(C(F)(F)F)cc(C(F)(F)F)c1`, the 50% inhibitory concentration (IC50) in assay [1] was more than 10000 nM.

In the case of `C/C(=N\N=C(\N)S)c1ccc(Br)s1`, the IC50 in assay [1] amounted to 3800 nM.

Consider `CC/C(=N\N=C(\N)S)c1ccc(Br)cc1`, for which the half-inhibitory concentration (IC50) in assay [1] was more than 10000 nM. Same read-out and setting: with `NC(=S)N/N=C/c1ccc(-c2ccc(Br)cc2)o1` the figure was 280 nM; with `C/C(=N\N=C(\N)S)c1ccc(Cl)s1`, 1900 nM. For `NC(=S)N1CCC(c2cccc(Cl)c2)=N1`, the Cell survived in assay [3] was found to be 5 days. The IC50 in assay [1] is 270 nM. Turning to `C/C(=N\N=C(\N)S)c1ccccc1Cl`, the half-inhibitory concentration (IC50) in assay [1] is more than 10000 nM.

For `CC/C(=N\N=C(\N)S)c1ccc(Cl)cc1Cl`, in assay [1], the IC50 was more than 10000 nM. Same read-out and setting: with `N=C(S)N/N=C/c1ccccc1C(F)(F)F` the figure was more than 10000 nM; with `C/C(=N\NC(N)=O)c1cccc(Br)c1`, more than 10000 nM; with `FC(F)(F)c1cccc(NC(=S)N2CCC(c3cccc(Cl)c3)=N2)c1`, 1700 nM. Same read-out and setting: as for `CCC(NNC(N)=S)c1cccc(Br)c1` (stereo not drawn), the figure is more than 10000 nM. For `CC1CN(C(=N)S)N=C1c1cccc(Cl)c1` (stereo not drawn), the Cell survived in assay [3] is more than 41 days. Besides, the 50% inhibitory concentration (IC50) in assay [1] is 230 nM. In assay [3], `S=C(Nc1cccc(Cl)c1)N1CCC(c2cccc(Br)c2)=N1` showed a Cell survived of 5 days. The 50% inhibitory concentration (IC50) in assay [1] came to 1000 nM. The compound `C/C(=N\N=C(\N)S)c1ccc(Cl)c(Cl)c1` gave a Cell survived in assay [3] of more than 41 days. Besides, the 50% inhibitory concentration (IC50) in assay [1] was found to be 50 nM.

For the compound `N=C(S)N/N=C/c1cccc(C(F)(F)F)c1`, the IC50 in assay [1] stood at 480 nM.

For `N=C(S)N/N=C/c1cc(C(F)(F)F)cc(C(F)(F)F)c1`, in assay [1], the half-maximal inhibitory concentration (IC50) came to 320 nM. The same measure, in the same setting: with `C/C(=N\N=C(\N)S)c1ccccc1Br` the figure was 3900 nM. Same read-out and setting: with `CC/C(=N\N=C(/S)NCc1ccco1)c1cccc(Br)c1` the figure was more than 10000 nM. `CC/C(=N\N=C(\N)S)c1cccc(Cl)c1`: in assay [1], the concentration for half-maximal inhibition (IC50) worked out at 220 nM. The Cell survived in assay [2] turned out to be 22 days.

For `COc1ccc2ccccc2c1/C=N/N=C(/N)S`, the 50% inhibitory concentration (IC50) in assay [1] came to 560 nM. The Cell survived in assay [2] came out at 5 days.

In the case of `S=C(Nc1ccccc1)N1CCC(c2cccc(Br)c2)=N1`, the IC50 in assay [1] is more than 10000 nM. As for `CC1CN(C(=N)S)N=C1c1cccc(C(F)(F)F)c1` (stereo not drawn), in assay [3], the Cell survived is more than 41 days. Further, the half-maximal inhibitory concentration (IC50) in assay [1] was found to be 40 nM.

`CC/N=C(\S)N/N=C(\CC)c1cccc(Br)c1`: in assay [1], the 50% inhibitory concentration (IC50) is more than 10000 nM. Same read-out and setting: with `C/N=C(\S)N1CCC(c2cccc(Br)c2)=N1` the figure was more than 10000 nM. On the same count and under the same terms, as for `N/C(S)=N/N=C/c1cc(C#Cc2ccccc2)cs1`, the figure is more than 10000 nM. On to `C/C(=N\N=C(\N)S)c1ccc(N2CCOCC2)cc1`, for which the IC50 in assay [1] was more than 10000 nM. Same read-out and setting: with `CC/C(=N\N=C(/S)NC(C)C)c1cccc(Br)c1` the figure was more than 10000 nM; with `CC/C(=N\N=C(\N)S)c1ccc(OC)cc1`, more than 10000 nM. In the case of `CCCCCCNC(=S)N1CCC(c2cccc(Br)c2)=N1`, the half-maximal inhibitory concentration (IC50) in assay [1] turned out to be 1400 nM. In the case of `CC/C(=N\NC(N)=O)c1ccc(Cl)c(Cl)c1`, in assay [1], the IC50 was more than 10000 nM.

For the compound `CC1CN(C(=N)S)N=C1c1ccc(Cl)c(Cl)c1` (stereo not drawn), the Cell survived in assay [3] amounted to 15 days. Besides, in assay [1], the IC50 worked out at 70 nM. In the same order, the values of `N=C(S)N1CCC(c2cccc(C(F)(F)F)c2)=N1` are 5 days and 80 nM.

For the compound `CC/C(=N\NC(N)=O)c1cccc(Br)c1`, in assay [1], the IC50 was more than 10000 nM. The same measure, in the same setting: with `CC/C(=N\N=C(/S)NCCN1CCNCC1)c1cccc(Br)c1` the figure was more than 10000 nM; with `Cn1nc(C(F)(F)F)cc1-c1ccc(/C=N/N=C(/N)S)s1`, 7000 nM.

The compound `N/C(S)=N/N=C/c1cccc(Br)c1` gave a Cell survived in assay [3] of 8 days. Besides, the IC50 in assay [1] turned out to be 1300 nM. On to `S=C(NCCN1CCOCC1)N1CCC(c2cccc(Br)c2)=N1`, for which the IC50 in assay [1] was more than 10000 nM. Still for that read-out and setting: as for `NC(=O)N/N=C/c1ccc(-c2ccc(Br)cc2)o1`, the figure is more than 10000 nM. `CC/C(=N\N=C(\N)S)c1ccc(Cl)c(Cl)c1`: the Cell survived in assay [3] came out at 9 days. For the same compound, in assay [1], the half-maximal inhibitory concentration (IC50) turned out to be 20 nM. With `CC/C(=N\N=C(\N)S)c1cccc(F)c1`, in assay [1], the half-maximal inhibitory concentration (IC50) is more than 10000 nM. `CC/C(=N\N=C(\N)S)c1cccc(C(F)(F)F)c1`: the half-inhibitory concentration (IC50) in assay [1] came to 50 nM. The same compound had a Cell survived in assay [2] of more than 41 days. Consider `COc1cccc(/C(C)=N/N=C(/N)S)c1`, for which the IC50 in assay [1] is more than 10000 nM. Consider `CC(C)/N=C(\S)N1CCC(c2cccc(Br)c2)=N1`, for which the 50% inhibitory concentration (IC50) in assay [1] is more than 10000 nM. On the same count and under the same terms, as for `CC/C(=N\N=C(\N)S)c1ccc(Cl)cc1`, the figure is more than 10000 nM. In assay [3], `CC/C(=N\N=C(\N)S)c1cc(C(F)(F)F)cc(C(F)(F)F)c1` came in with a Cell survived of 20 days. Also, in assay [1], the half-maximal inhibitory concentration (IC50) amounted to 20 nM. Consider `N/C(S)=N/N=C/c1cccc(Cl)c1Cl`, for which the IC50 in assay [1] is more than 10000 nM. Regarding `COc1ccccc1-c1ccc(/C=N/N=C(/N)S)o1`, the IC50 in assay [1] was 280 nM. Moreover, the Cell survived in assay [4] amounted to 8 days. On to `N/C(S)=N/N=C/c1cccn1S(=O)(=O)c1ccccc1`, for which, in assay [1], the IC50 was 2800 nM. `CC/C(=N\N=C(/S)Nc1ccc(C(F)(F)F)cc1)c1cccc(Br)c1` (stereo in doubt): the IC50 in assay [1] was more than 10000 nM. `CC/C(=N\N=C(/S)Nc1ccc(C(F)(F)F)cc1)c1cccc(Br)c1` (stereo in doubt; 5c) had a Cell survived in assay [3] of 5 days. For the same compound, the IC50 in assay [1] turned out to be 1600 nM.

For orientation: IC50 means the concentration needed to halve the response being measured.
